Experimental data published in ChEMBL document CHEMBL1143402 (PLoS Med, 2006).

Tests used:
Format in all cases: ADME, organism-based
[1] = test system: Mycobacterium tuberculosis variant bovis; assay: Drug metabolism in OPC-67683 resistant Mycobacterium bovis BCG Tokyo assessed as cell supernatant [14C]OPC-67683 metabolite level after 48 hrs by scintillation counting
Method in brief: (§1)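 ^14C-labelled drug (0.5 mg/ml stock) added 15 µl to 585 µl 7H9/TN-ADC culture, incubated 48 h. Acetonitrile (2 volumes) added, then centrifuged. Supernatant counted by scintillation; pellet dissolved in 2 M NaOH, 1 h at 60 °C, then counted. DPM expressed relative to broth control supernatant.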

[2] = test system: Mycobacterium tuberculosis variant bovis; assay: Drug metabolism in Mycobacterium bovis BCG Tokyo assessed as cell pellet [14C]OPC-67683 metabolite level after 48 hrs by scintillation counting; method in brief: as §1
[3] = test system: Mycobacterium tuberculosis variant bovis; assay: Drug metabolism in Mycobacterium bovis BCG Tokyo assessed as cell supernatant [14C]OPC-67683 metabolite level after 48 hrs by scintillation counting; method in brief: as §1

## C[C@]1(COc2ccc(N3CCC(Oc4ccc(OC(F)(F)F)cc4)CC3)cc2)Cn2cc([N+](=O)[O-])nc2O1
[1]
  Activity: 105%
[2]
  Activity: 22%
[3]
  Activity: 82%
